The source of these data is ChEMBL document CHEMBL1126875, “Synthesis and LTB4 receptor antagonist activities of the naturally occurring LTB4 receptor antagonist Leucettamine A and related analogues” (J Med Chem, 1993).

Test [1] deals with T1, Leukotriene B4 receptor 1 (Homo sapiens, UniProt Q15722). In words: Binding affinity against Leukotriene B4 receptor on intact differentiated U-937 cells in competitive binding assay with [3H]LTB4. Format: cell-based. Summed up: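 Differentiated U-937 cells (1.3% DMSO, 3–4 days), washed; 10⁶ intact cells incubated in HBSS with 0.1% ovalbumin and 0.2 nM [³H]LTB₄, 20 min at 0 °C. Nonspecific binding defined with 1 μM unlabeled LTB₄. Filtration then scintillation counting. IC₅₀ converted to Ki by Cheng–Prusoff.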
T1 sequence (Q15722 whole entry): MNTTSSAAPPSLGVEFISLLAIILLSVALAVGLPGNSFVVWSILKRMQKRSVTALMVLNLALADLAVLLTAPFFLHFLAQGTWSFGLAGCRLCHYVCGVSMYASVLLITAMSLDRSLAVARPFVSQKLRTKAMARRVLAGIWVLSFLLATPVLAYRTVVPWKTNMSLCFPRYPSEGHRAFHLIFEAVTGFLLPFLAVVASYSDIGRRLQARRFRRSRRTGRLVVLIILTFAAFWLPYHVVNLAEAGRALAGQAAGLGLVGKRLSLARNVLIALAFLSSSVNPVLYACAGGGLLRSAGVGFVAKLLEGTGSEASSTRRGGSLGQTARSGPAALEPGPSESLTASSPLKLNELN

For test [2], the system named is U-937. Description: Inhibition of [3H]LTB4 binding in whole cells. The following applies: Homo sapiens.
Test [3] has as its system U-937. Description: Inhibition of [3H]LTB4 binding in whole cells (U-937). The following applies: Homo sapiens.
Test [4] concerns the target T1, Leukotriene B4 receptor 1. In words: Binding affinity against Leukotriene B4 receptor on U-937 cell membrane preparations in competitive binding assay with [3H]LTB4.

For the compound `Cn1c(N)nc(Cc2ccccc2)c1Cc1ccccc1`, the affinity in test [1] corresponds to a Ki of 19 µM. For the same compound, the IC50 in test [2] was 30 µM. The corresponding values for `Cn1c(N)nc(Cc2ccc(CCCCO)cc2)c1Cc1ccccc1` are 2.4 µM and 3.8 µM. On to `Cn1cc(Cc2ccccc2)nc1N`, for which the concentration for half-maximal inhibition (IC50) in test [2] is above 100 µM. With `CCCCCCn1c(N)nc(Cc2ccccc2)c1Cc1ccccc1`, the IC50 in test [3] is above 100 µM. Regarding `COc1cccc(Cc2nc(N)n(C)c2Cc2ccccc2)c1`, the Ki in test [1] worked out at 27 µM. For the same compound, the 50% inhibitory concentration (IC50) in test [2] came out at 40 µM. The corresponding values for `Nc1nc(Cc2ccccc2)c(Cc2ccccc2)[nH]1` are 9 µM and 13 µM.

In test [2], `Cc1[nH]c(N)nc1Cc1ccccc1` registered an IC50 above 100 µM. `COc1ccc(/C=C/CCCCOc2ccc(C(=O)c3cccc(C(=O)O)c3)cc2CCC(=O)O)cc1` registered a Ki in test [4] of 0.36 µM. In test [1], `Cn1c(N)nc(Cc2ccc3c(c2)OCO3)c1Cc1ccc2c(c1)OCO2` [LEUCETTAMINE A] displayed a Ki of 3.5 µM. This compound also registered an IC50 in test [2] of 5.2 µM.

As a reminder, the Ki is a dissociation constant, usually derived from enzyme kinetics or from competition with a known ligand. Higher therefore signals lower affinity. Broadly, the IC50 is the midpoint of a concentration-inhibition curve. A lower IC50 goes with greater potency in that assay.
